Source: ChEMBL document CHEMBL1811796, “Requirements for mammalian carboxylesterase inhibition by substituted ethane-1,2-diones” (Bioorg Med Chem, 2011)
pIC50, pKi: −log10 of the molar value. Active and inactive are the calls of the source. The calls are words filed in the database; no cut-off is given here.

Tests used:
[1] = Stability of the compound assessed as hydrolysis liberating phenol in aqueous solution at pH 7.4 after 5 mins; assay type: physicochemical; settings: read-out: Activity
Procedure, shortened: (§1)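 Compound at 200 μM in 50 mM Hepes pH 7.4, held 1, 5 or 20 min at rt or 37°C, with or without CE. Reactions were stopped with acetonitrile. Products were identified by reverse-phase HPLC with UV detection against phenol/thiophenol/aniline marker standards and no-enzyme samples.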

Liver carboxylesterase 1 [2] = molecular target: T1, Liver carboxylesterase 1 (Homo sapiens, UniProt P23141); assay: Inhibition of human liver carboxylesterase1 using o-nitrophenyl acetate as substrate after 5 mins by spectrophotometry
T1 sequence (P23141 whole entry): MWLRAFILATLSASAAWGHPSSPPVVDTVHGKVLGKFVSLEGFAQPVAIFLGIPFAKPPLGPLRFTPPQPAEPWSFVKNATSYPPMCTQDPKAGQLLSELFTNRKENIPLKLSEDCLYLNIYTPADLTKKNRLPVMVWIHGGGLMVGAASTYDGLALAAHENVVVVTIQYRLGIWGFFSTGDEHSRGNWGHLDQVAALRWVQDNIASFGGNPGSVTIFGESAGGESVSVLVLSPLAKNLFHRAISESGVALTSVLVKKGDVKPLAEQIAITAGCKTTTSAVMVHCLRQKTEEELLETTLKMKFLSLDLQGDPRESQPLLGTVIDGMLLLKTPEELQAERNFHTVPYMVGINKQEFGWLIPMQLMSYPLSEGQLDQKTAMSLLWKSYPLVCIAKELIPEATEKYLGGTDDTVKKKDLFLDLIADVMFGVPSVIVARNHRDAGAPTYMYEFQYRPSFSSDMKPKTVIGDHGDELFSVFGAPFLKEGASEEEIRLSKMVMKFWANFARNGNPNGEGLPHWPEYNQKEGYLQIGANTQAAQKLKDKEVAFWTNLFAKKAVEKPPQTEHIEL
Procedure, shortened: (§2)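 hCE1 and rabbit liver CE were purified from baculovirus-infected Spodoptera frugiperda cells, with 3 mM o-nitrophenyl acetate as substrate. A4₂₀ was read every 15 s for 5 min versus no-inhibitor wells. Screening was at 100 μM; compounds giving >50% reduction were rescreened from 1 pM to 100 μM. Ki came from fitting a partial-inhibition (α, β) model.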

Liver carboxylesterase 1 [3] = molecular target: T2, Liver carboxylesterase 1 (Oryctolagus cuniculus, UniProt P12337); assay: Inhibition of rabbit liver carboxylesterase using o-nitrophenyl acetate as substrate after for 5 mins by spectrophotometry; procedure, shortened: as §2
T2 sequence (P12337 whole entry): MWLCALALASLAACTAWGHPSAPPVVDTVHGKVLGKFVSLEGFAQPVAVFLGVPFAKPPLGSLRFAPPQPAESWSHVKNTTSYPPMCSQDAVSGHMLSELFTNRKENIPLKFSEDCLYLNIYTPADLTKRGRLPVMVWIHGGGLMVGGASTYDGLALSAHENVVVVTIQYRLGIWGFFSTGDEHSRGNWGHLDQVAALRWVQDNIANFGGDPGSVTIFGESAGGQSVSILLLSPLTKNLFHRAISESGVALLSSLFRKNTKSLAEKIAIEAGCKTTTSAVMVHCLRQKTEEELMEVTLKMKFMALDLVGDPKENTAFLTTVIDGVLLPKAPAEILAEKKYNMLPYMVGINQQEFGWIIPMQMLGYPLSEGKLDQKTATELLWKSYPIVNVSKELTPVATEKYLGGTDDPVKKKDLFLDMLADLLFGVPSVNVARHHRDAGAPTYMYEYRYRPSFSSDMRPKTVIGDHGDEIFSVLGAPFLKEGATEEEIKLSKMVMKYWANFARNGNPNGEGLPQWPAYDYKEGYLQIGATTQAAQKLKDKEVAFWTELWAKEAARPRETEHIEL

Cocaine esterase [4] = molecular target: T3, Cocaine esterase (Homo sapiens, UniProt O00748); assay: Inhibition of human intestinal carboxylesterase using o-nitrophenyl acetate as substrate after 5 mins by spectrophotometry
T3 sequence (O00748 whole entry): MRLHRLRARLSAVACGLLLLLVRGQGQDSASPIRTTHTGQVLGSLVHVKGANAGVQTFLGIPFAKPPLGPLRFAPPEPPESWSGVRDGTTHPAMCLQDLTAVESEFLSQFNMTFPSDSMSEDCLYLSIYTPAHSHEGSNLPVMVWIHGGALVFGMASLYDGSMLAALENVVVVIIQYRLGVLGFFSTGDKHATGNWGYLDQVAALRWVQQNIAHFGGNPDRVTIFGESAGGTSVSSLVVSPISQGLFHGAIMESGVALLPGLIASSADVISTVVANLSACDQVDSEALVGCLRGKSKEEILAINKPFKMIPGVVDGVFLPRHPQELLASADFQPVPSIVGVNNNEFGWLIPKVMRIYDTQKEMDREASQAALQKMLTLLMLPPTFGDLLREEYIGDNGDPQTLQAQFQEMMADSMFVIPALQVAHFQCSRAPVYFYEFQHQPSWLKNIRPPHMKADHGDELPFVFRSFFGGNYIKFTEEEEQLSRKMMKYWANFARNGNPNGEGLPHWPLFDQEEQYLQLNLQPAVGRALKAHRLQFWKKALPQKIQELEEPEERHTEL

Cholinesterase = Cholinesterase (Homo sapiens, UniProt P06276); assay: Inhibition of human butyrylcholinesterase using butyrylthiocholine as substrate by spectrophotometry
Sequence of Cholinesterase (P06276 whole entry): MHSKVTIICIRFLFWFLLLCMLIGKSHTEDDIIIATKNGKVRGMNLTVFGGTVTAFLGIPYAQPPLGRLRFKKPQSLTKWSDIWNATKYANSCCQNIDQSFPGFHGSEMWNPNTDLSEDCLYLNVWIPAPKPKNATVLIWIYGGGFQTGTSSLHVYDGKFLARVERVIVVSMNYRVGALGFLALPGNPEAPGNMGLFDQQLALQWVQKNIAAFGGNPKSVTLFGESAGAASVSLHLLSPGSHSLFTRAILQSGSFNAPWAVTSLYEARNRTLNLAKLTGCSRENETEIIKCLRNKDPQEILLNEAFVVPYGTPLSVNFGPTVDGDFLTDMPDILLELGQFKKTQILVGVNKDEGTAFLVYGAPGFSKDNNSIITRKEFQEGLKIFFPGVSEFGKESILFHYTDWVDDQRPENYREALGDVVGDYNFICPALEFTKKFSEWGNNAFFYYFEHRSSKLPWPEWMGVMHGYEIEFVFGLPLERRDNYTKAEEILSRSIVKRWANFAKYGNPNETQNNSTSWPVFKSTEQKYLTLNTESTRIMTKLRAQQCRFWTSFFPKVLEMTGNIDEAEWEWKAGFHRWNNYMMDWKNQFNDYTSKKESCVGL
Procedure, shortened: (§3)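 Human AChE and BChE were commercial enzymes. Substrate was 1 mM acetylthiocholine for AChE and 1 mM butyrylthiocholine for BChE.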

Acetylcholinesterase = Acetylcholinesterase (Homo sapiens, UniProt P22303); assay: Inhibition of human acetylcholinesterase using acetylthiocholine as substrate by spectrophotometry; procedure, shortened: as §3
Sequence of Acetylcholinesterase (P22303 whole entry): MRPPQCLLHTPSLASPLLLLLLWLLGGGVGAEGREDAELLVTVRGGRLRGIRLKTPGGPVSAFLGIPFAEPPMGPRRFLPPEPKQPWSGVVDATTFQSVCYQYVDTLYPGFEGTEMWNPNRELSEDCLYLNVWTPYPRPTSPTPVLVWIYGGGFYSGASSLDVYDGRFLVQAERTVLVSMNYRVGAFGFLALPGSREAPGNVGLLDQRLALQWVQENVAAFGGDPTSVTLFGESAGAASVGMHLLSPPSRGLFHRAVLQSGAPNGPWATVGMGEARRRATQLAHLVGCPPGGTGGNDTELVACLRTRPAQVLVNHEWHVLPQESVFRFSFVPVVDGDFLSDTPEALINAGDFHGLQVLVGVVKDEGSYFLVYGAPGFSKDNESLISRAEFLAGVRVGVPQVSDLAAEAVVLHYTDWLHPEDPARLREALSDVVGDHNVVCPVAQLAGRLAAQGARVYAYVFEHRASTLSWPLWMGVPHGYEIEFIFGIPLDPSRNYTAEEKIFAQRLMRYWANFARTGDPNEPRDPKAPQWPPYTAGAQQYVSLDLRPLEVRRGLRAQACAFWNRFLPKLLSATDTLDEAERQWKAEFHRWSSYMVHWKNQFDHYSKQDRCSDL

[5] = Stability of the compound assessed as hydrolysis liberating thiophenol in aqueous solution at pH 7.4 after 5 mins; assay type: physicochemical; parameters: scale not given: the % may be the effect or the level left; settings: buffer, pH 7.4, 5 min; procedure, shortened: as §1
[6] = Cytotoxicity against human U373MG cells expressing human intestinal carboxylesterase after 4 days in drug free medium by coulter counter; assay type: functional, cell-based, U-373MG ATCC; settings: U373 MG, 96 h
[7] = Cytotoxicity against human U373MG cells expressing human intestinal carboxylesterase after 4 days in drug free medium by coulter counter in presence of CPT-11; assay type: functional, cell-based, U-373MG ATCC; settings: U373 MG, 96 h
Procedure, shortened: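 U373MG cells stably expressing hiCE, seeded at 50,000 cells/well and left to adhere overnight. Cells were pre-incubated 1 h with inhibitor (10 μM), then exposed 2 h to inhibitor plus CPT-11 (0–100 μM). After washing, cells grew 4 days (~3 doublings) in drug-free medium and were counted. Runs were in triplicate, with survival compared to inhibitor-free controls. IC50 was taken from survival curves.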

[8] = molecular target: T4, intestinal carboxylesterase (cocaine esterase) (Homo sapiens, UniProt O00748); assay: Inhibition of intestinal carboxylesterase in human U373MG cells using 4-methylumbelliferone acetate as substrate at 10 uM after 1 hrs pre-incubation by fluorimetry; assay type: cell-based, U-373MG ATCC; settings: U373MG cells with intestinal carboxylesterase, probe 4-methylumbelliferone acetate
T4 sequence (O00748 whole entry): T3 sequence (O00748 whole entry)

Cocaine esterase [9] = molecular target: T3, Cocaine esterase; assay: Inhibition of human intestinal carboxylesterase assessed as hydrolysis of CPT-11 after 5 mins by HPLC
U373 MG = assay: Reduction of CPT-11 induced cytotoxicity against human U373MG cells at 10 uM pre-incubated for 1 hr measured after 4 days in drug free medium by coulter counter; assay type: functional, cell-based; settings: U-373MG ATCC
Procedure, shortened: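 U373MG cells expressing hiCE were plated at 50,000 cells/well and left to adhere overnight. They got 1 h pre-incubation with 10 μM inhibitor, then 2 h with inhibitor plus CPT-11 (0–100 μM). Cells were washed, grown 4 days drug-free and Coulter-counted. Runs were in triplicate against no-inhibitor controls, and IC50 came from survival curves.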

SMILES | pKi (Liver carboxylesterase 1 [2]) | pKi (Liver carboxylesterase 1 [3]) | pKi (Cocaine esterase [4]) | pKi (Cholinesterase) | pKi (Acetylcholinesterase) | other results
O=C(Oc1ccccc1)C(=O)Oc1ccccc1 [DIPHENYL ETHANEDIOAT] | < 4.00 | < 4.00 | < 4.00 | < 4.00 | < 4.00 | degraded at 5 min [1]: > 40%
O=C(Sc1ccccc1)C(=O)Sc1ccccc1 | < 4.00 | < 4.00 | < 4.00 | < 4.00 | < 4.00 | Activity [5]: > 40%
CCCC(=O)C(=O)CCC | 5.09 | 4.75 | – | < 4.00 | < 4.00 | –
O=C(Cc1ccccc1)C(=O)C(Br)c1ccccc1 (stereo not given) | 5.58 | 5.43 | – | < 4.00 | < 4.00 | –
O=C(C(=O)C1CCCCC1)C1CCCCC1 | 8.30 | 7.57 | 7.14 | – | – | –
CCC(=O)C(=O)CC | < 4.00 | < 4.00 | < 4.00 | < 4.00 | < 4.00 | –
O=C(Cc1ccccc1)C(=O)Cc1ccccc1 | 5.51 | < 4.00 | 4.67 | < 4.00 | < 4.00 | –
CCCCC(=O)C(=O)CCCC | 7.33 | – | – | < 4.00 | < 4.00 | –
CCCCC(=O)C(=O)c1ccccc1 | 7.58 | – | – | < 4.00 | < 4.00 | –
CCCCCC(=O)C(=O)c1ccccc1 | 8.18 | 6.96 | – | < 4.00 | < 4.00 | –
CCc1c2c(nc3ccc(OC(=O)N4CCC(N5CCCCC5)CC4)cc13)-c1cc3c(c(=O)n1C2)COC(=O)[C@]3(O)CC | – | – | – | – | – | pIC50 [6]: 5.44
O=C(Nc1ccccc1)C(=O)Nc1ccccc1 | < 4.00 | < 4.00 | < 4.00 | < 4.00 | < 4.00 | –
CCCCCCC(=O)C(=O)c1ccccc1 | 8.66 | 7.55 | – | < 4.00 | < 4.00 | pIC50 [6]: < 4.00; pIC50 [7]: 4.99
CCCC(=O)C(=O)c1ccccc1 | 6.99 | – | – | < 4.00 | < 4.00 | –
CCCCCCCCC(=O)C(=O)CCCCCCCC | 9.08 | – | – | < 4.00 | < 4.00 | –
CCC(=O)C(=O)c1ccccc1 | 5.81 | 4.90 | 5.62 | < 4.00 | < 4.00 | inhibition at 1 h, 10 µM [8]: 70.3%; pKi (Cocaine esterase [9]): 5.70
CCCCCCC(=O)C(=O)CCCCCC | 8.32 | – | – | < 4.00 | < 4.00 | Activity (U373 MG): inactive; pIC50 [6]: < 4.00; pIC50 [7]: 5.40
CCCCCCCC(=O)C(=O)CCCCCCC | 8.12 | – | – | < 4.00 | < 4.00 | –
O=C(C(=O)c1ccccc1)c1ccccc1 [BENZIL] | – | – | – | – | – | pIC50 [6]: < 4.00; pIC50 [7]: 4.64
O=C(C(=O)C(Br)c1ccccc1)C(Br)c1ccccc1 (stereo not given) | 6.97 | – | – | < 4.00 | < 4.00 | –
CCCCCC(=O)C(=O)CCCCC | 8.52 | – | – | < 4.00 | < 4.00 | –
